Measurements published in ChEMBL document CHEMBL1143823, “Addition of a C-terminal cysteine improves the anti-herpes simplex virus activity of a peptide containing the human immunodeficiency virus type 1 TAT protein transduction domain” (Antimicrob Agents Chemother, 2007).
Calls of active or inactive are those of the source. The rule behind the calls is not given here.

Tests used:
Human alphaherpesvirus 1 [1] = experiment: Antiviral activity against HSV1 in african green monkey Vero cells assessed as viral inactivation after 1 hr at 37 degC; format: functional, organism-based; settings: Human alphaherpesvirus 1, Vero
How it was run: (§1)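 hrR3 virions (1×10^6–6×10^6 PFU/ml) in serum-free DMEM incubated with peptide 1 h at 37°C. Free peptide removed by 1,000-fold dilution or by pelleting at 14,000 × g. Infectivity then titrated on Vero cells in triplicate by lysate β-galactosidase or X-Gal staining. EC50 from dose-response curves.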

Human alphaherpesvirus 1 [2] = experiment: Inhibition of HSV1 entry in african green monkey Vero cells assessed as beta-galactosidase activity for 1 hr at 37 degC; format: functional, organism-based; settings: Human alphaherpesvirus 1, Vero
How it was run: (§2)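 HSV-1 hrR3 (MOI 0.02–0.03) adsorbed to precooled Vero cells 1 h at 4°C and rinsed. Peptide added at 4°C, shifted to 37°C for 1 h of entry. Peptide rinsed off; pH 3 citrate 60 s. Lysis at 6 h, initial β-galactosidase rate (CPR-Gal, 570 nm) relative to mock, minus cycloheximide background; triplicates.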

Vero = experiment: Cytotoxicity against african green monkey Vero cells by trypan blue exclusion assay; format: cell-based; settings: chlorocebus sabaeus
How it was run: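 Viability by trypan blue exclusion in Vero cells after peptide exposure.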

Human alphaherpesvirus 1 [3] = experiment: Antiviral activity against HSV1 in african green monkey Vero cells assessed as resistance to viral infection after 1 hr at 37 degC; format: functional, organism-based; settings: Human alphaherpesvirus 1, Vero
How it was run: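 Vero monolayers exposed to peptide 1 h at 37°C, rinsed three times, infected with hrR3 (MOI 0.01) 1 h at 37°C without peptide. pH 3 citrate inactivates extracellular virus; lysate β-galactosidase (CPR-Gal, 570 nm) read 6 h later. EC50 from dose-response, triplicates per concentration.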

Human alphaherpesvirus 2 [4] = experiment: Antiviral activity against HSV2 333 pretreated for 1 hr before viral infection at 4 degC by plaque reduction assay; format: functional, organism-based
How it was run: (§3)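 Plaque reduction on Vero monolayers with HSV-2 strain 333, 150 PFU/well adsorbed 1 h at 4°C. Peptide added at 4°C, shift to 37°C 10 min later; alternatively cells pretreated 1 h at 4°C with peptide and rinsed before virus. Extracellular virus inactivated; 2% methylcellulose overlay for 2.5 days; crystal violet plaque counts.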

Human alphaherpesvirus 1 [5] = experiment: Antiviral activity against HSV1 hrR3S infected african green monkey Vero cells assessed as inhibition of viral cell-cell spread at 100 uM; format: functional, organism-based
How it was run: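 Vero cells infected with syncytial hrR3S (MOI 0.02–0.05) for 1–2 h at 37°C, then held up to 24 h at 37°C with 50-fold diluted neutralizing anti-HSV-1 antibody ± peptide. Syncytia viewed by X-Gal staining; fusion quantified as initial rate of lysate β-galactosidase.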

Human alphaherpesvirus 2 [6] = experiment: Antiviral activity against HSV2 333 assessed by plaque reduction assay; format: functional, organism-based; how it was run: as §3
Human alphaherpesvirus 1 [7] = experiment: Inhibition of HSV1 hrR3S syncytium formation in african green monkey Vero cells assessed as reduction of beta-galactosidase activity at 100 uM; format: functional; parameters: scale not given: the % may be the effect or the level left
How it was run: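 Confluent Vero (2.0 × 10^5 cells/well) infected with syncytial hrR3S (MOI 0.02 to 0.05) 1 to 2 h at 37°C, rinsed, then held up to 24 h at 37°C in carbonate-buffered serum DMEM with neutralizing anti-HSV-1 antibody (50-fold dilution) ± peptide. Fusion read as initial β-galactosidase rate in NP-40 lysates with CPR-Gal at 570 nm.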

Human alphaherpesvirus 1 [8] = experiment: Inhibition of HSV1 attachment in african green monkey Vero cells at 100 uM at 37 degC; format: functional; settings: Human alphaherpesvirus 1, Vero
Human alphaherpesvirus 1 [9] = experiment: Inactivation of HSV1 in african green monkey Vero cells assessed as beta-galactosidase activity upto 200 uM at 37 degC; format: functional, organism-based; how it was run: as §1
Human alphaherpesvirus 1 [10] = experiment: Antiviral activity against HSV1 assessed as Inhibition of VP16 nuclear translocation in african green monkey Vero cells at 50 uM after 1 hr at 4 degC; format: functional; parameters: scale not given: the % may be the effect or the level left
How it was run: (§4)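 Vero cells on poly-L-lysine coverslips; HSV-1 adsorbed 80 min at 4°C (MOI 10). Peptide at 50 μM present for the last 20 min of adsorption and through the 1 h 37°C entry period, or virus pretreated with 300 μM for 1 h at 37°C and then diluted. Cells fixed, anti-VP16 immunofluorescence, 50 cells per group scored for nuclear VP16.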

Human alphaherpesvirus 1 [11] = experiment: Antiviral activity against HSV1 assessed as Inhibition of VP16 nuclear translocation in african green monkey Vero cells at 300 uM after 1 hr at 37 degC; format: functional; parameters: scale not given: the % may be the effect or the level left; how it was run: as §4
Human alphaherpesvirus 1 [12] = experiment: Inhibition of HSV1 entry in african green monkey Vero cells assessed as beta-galactosidase activity relative to control […]; format: functional, organism-based; settings: Human alphaherpesvirus 1, Vero; how it was run: as §2
Human alphaherpesvirus 2 [13] = experiment: Antiviral activity against HSV2 333 assessed as resistance against viral infection; format: functional, organism-based
Human alphaherpesvirus 1 [14] = experiment: Inhibition of HSV1 entry in african green monkey Vero cells assessed as beta-galactosidase activity at 30 uM at 33 degC after 40 mins; format: functional, organism-based
How it was run: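 Vero cells on strip-well plates with hrR3 adsorbed 1 h at 4°C; entry started by floating the plate at 33°C. Peptide added just before the shift or 35 min after, returning to 33°C at 40 min. At set times, external virus inactivated with pH 3 citrate. Lysed 6 h later; β-galactosidase initial rate read against mock-treated controls, triplicate.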

Row | SMILES | EC50 (Human alphaherpesvirus 1 [1]) [µM] | EC50 (Human alphaherpesvirus 1 [2]) [µM] | Activity (Vero) | EC50 (Human alphaherpesvirus 1 [3]) [µM] | also measured
1 | N=C(N)NCCC[C@@H](NC(=O)CN)C(=O)N[C@H](CCCCN)C(=O)N[C@H](CCCCN)C(=O)N[C@H](CCCNC(=N)N)C(=O)N[C@H](CCCNC(=N)N)C(=O)N[C@H](CCC(N)=O)C(=O)N[C@H](CCCNC(=N)N)C(=O)N[C@H](CCCNC(=N)N)C(=O)N[C@H](CCCNC(=N)N)C(=O)N[C@H](CSSC[C@@H](NC(=O)[C@@H](CCCNC(=N)N)NC(=O)[C@@H](CCCNC(=N)N)NC(=O)[C@@H](CCCNC(=N)N)NC(=O)[C@@H](CCC(N)=O)NC(=O)[C@@H](CCCNC(=N)N)NC(=O)[C@@H](CCCNC(=N)N)NC(=O)[C@@H](CCCCN)NC(=O)[C@@H](CCCCN)NC(=O)[C@@H](CCCNC(=N)N)NC(=O)CN)C(N)=O)C(N)=O | 34 | 0.6 | Non-toxic | 0.4 | 
2 | N=C(N)NCCC[C@@H](NC(=O)CN)C(=O)N[C@H](CCCCN)C(=O)N[C@H](CCCCN)C(=O)N[C@H](CCCNC(=N)N)C(=O)N[C@H](CCCNC(=N)N)C(=O)N[C@H](CCC(N)=O)C(=O)N[C@H](CCCNC(=N)N)C(=O)N[C@H](CCCNC(=N)N)C(=O)N[C@H](CCCNC(=N)N)C(=O)N[C@H](CS)C(=O)O | 150 | 2.5 | Non-toxic | 5.4 | EC50 (Human alphaherpesvirus 2 [4]): 7.7 µM; Activity (Human alphaherpesvirus 1 [5]): Active; EC50 (Human alphaherpesvirus 2 [6]): 1.3 µM
3 | N=C(N)NCCC[C@H](NC(=O)CNC(=O)CCCCCNC(=O)CCCC[C@@H]1SC[C@@H]2NC(=O)N[C@@H]21)C(=O)N[C@@H](CCCCN)C(=O)N[C@@H](CCCCN)C(=O)N[C@@H](CCCNC(=N)N)C(=O)N[C@@H](CCCNC(=N)N)C(=O)N[C@@H](CCC(N)=O)C(=O)N[C@@H](CCCNC(=N)N)C(=O)N[C@@H](CCCNC(=N)N)C(=O)N[C@@H](CCCNC(=N)N)C(=O)N[C@@H](CS)C(N)=O |  | 5.7 | Non-toxic |  | 
4 | N=C(N)NCCC[C@@H](NC(=O)CNC(=O)CCCCCNC(=O)CCCC[C@@H]1SC[C@@H]2NC(=O)N[C@@H]21)C(=O)N[C@H](CCCCN)C(=O)N[C@H](CCCCN)C(=O)N[C@H](CCCNC(=N)N)C(=O)N[C@H](CCCNC(=N)N)C(=O)N[C@H](CCC(N)=O)C(=O)N[C@H](CCCNC(=N)N)C(=O)N[C@H](CCCNC(=N)N)C(=O)N[C@H](CCCNC(=N)N)C(=O)N[C@H](CS)C(=O)O |  | 2.1 | Non-toxic |  | Activity (Human alphaherpesvirus 1 [7]): 93%; inhibition at 100 µM (Human alphaherpesvirus 1 [8]): 25%
5 | N=C(N)NCCC[C@H](NC(=O)CN)C(=O)N[C@@H](CCCCN)C(=O)N[C@@H](CCCCN)C(=O)N[C@@H](CCCNC(=N)N)C(=O)N[C@@H](CCCNC(=N)N)C(=O)N[C@@H](CCC(N)=O)C(=O)N[C@@H](CCCNC(=N)N)C(=O)N[C@@H](CCCNC(=N)N)C(=O)N[C@@H](CCCNC(=N)N)C(=O)N[C@@H](CS)C(=O)O | 96 | 3.1 | Non-toxic | 3.3 | Activity (Human alphaherpesvirus 1 [9]): Active; Activity (Human alphaherpesvirus 1 [10]): 6%; Activity (Human alphaherpesvirus 1 [11]): 2.5%
6 | N=C(N)NCCC[C@@H](NC(=O)CN)C(=O)N[C@H](CCCCN)C(=O)N[C@H](CCCCN)C(=O)N[C@H](CCCNC(=N)N)C(=O)N[C@H](CCCNC(=N)N)C(=O)N[C@H](CCC(N)=O)C(=O)N[C@H](CCCNC(=N)N)C(=O)N[C@H](CCCNC(=N)N)C(=O)N[C@H](CCCNC(=N)N)C(=O)N1CCC[C@@H]1C(N)=O | 1050 | 0.7 | Non-toxic | > 1200 | EC50 (Human alphaherpesvirus 1 [12]): 0.3 µM
7 | N=C(N)NCCC[C@H](NC(=O)[C@H](CCCNC(=N)N)NC(=O)[C@H](CCCNC(=N)N)NC(=O)[C@H](CCC(N)=O)NC(=O)[C@H](CCCNC(=N)N)NC(=O)[C@H](CCCNC(=N)N)NC(=O)[C@H](CCCCN)NC(=O)[C@H](CCCCN)NC(=O)[C@H](CCCNC(=N)N)NC(=O)CN)C(N)=O | > 1200 | 1 | Non-toxic | > 1200 | EC50 (Human alphaherpesvirus 1 [12]): 0.3 µM
8 | N=C(N)NCCC[C@@H](NC(=O)CN)C(=O)N[C@H](CCCCN)C(=O)N[C@H](CCCCN)C(=O)N[C@H](CCCNC(=N)N)C(=O)N[C@H](CCCNC(=N)N)C(=O)N[C@H](CCC(N)=O)C(=O)N[C@H](CCCNC(=N)N)C(=O)N[C@H](CCCNC(=N)N)C(=O)N[C@H](CCCNC(=N)N)C(=O)N[C@H](CS)C(N)=O | 200 | 0.9 | Non-toxic | 1.1 | EC50 (Human alphaherpesvirus 2 [6]): 2.5 µM; EC50 (Human alphaherpesvirus 1 [12]): 0.3 µM; EC50 (Human alphaherpesvirus 2 [13]): 81 µM
9 | CCCC[C@H](NC(=O)[C@H](CCCC)NC(=O)[C@H](CCC(N)=O)NC(=O)[C@H](CCCNC(=N)N)NC(=O)[C@H](CCCNC(=N)N)NC(=O)[C@H](CCCCN)NC(=O)[C@H](CCCCN)NC(=O)[C@H](CCCNC(=N)N)NC(=O)CNC(=O)CCCCCNC(=O)CCCC[C@@H]1SC[C@@H]2NC(=O)N[C@@H]21)C(=O)N[C@@H](CCCNC(=N)N)C(=O)N[C@@H](CS)C(=O)O |  | 37 | Non-toxic |  | 
10 | CCCC[C@H](NC(=O)[C@H](CCCC)NC(=O)[C@H](CCC(N)=O)NC(=O)[C@H](CCCNC(=N)N)NC(=O)[C@H](CCCNC(=N)N)NC(=O)[C@H](CCCCN)NC(=O)[C@H](CCCCN)NC(=O)[C@H](CCCNC(=N)N)NC(=O)CN)C(=O)N[C@@H](CCCNC(=N)N)C(=O)N[C@@H](CS)C(=O)O | 900 | 48 | Non-toxic | 230 | 
11 | CCCC[C@H](NC(=O)[C@H](CCCNC(=N)N)NC(=O)CN)C(=O)N[C@@H](CCCC)C(=O)N[C@@H](CCCNC(=N)N)C(=O)N[C@@H](CCCNC(=N)N)C(=O)N[C@@H](CCC(N)=O)C(=O)N[C@@H](CCCNC(=N)N)C(=O)N[C@@H](CCCNC(=N)N)C(=O)N[C@@H](CCCNC(=N)N)C(=O)N[C@@H](CS)C(N)=O | 115 | 9.6 | Non-toxic | 92 | Activity (Human alphaherpesvirus 1 [14]): Active
12 | N=C(N)NCCC[C@H](NC(=O)CN)C(=O)N[C@@H](CCCCN)C(=O)N[C@@H](CCCCN)C(=O)N[C@@H](CCCNC(=N)N)C(=O)N[C@@H](CCCNC(=N)N)C(=O)N[C@@H](CCC(N)=O)C(=O)N[C@@H](CCCNC(=N)N)C(=O)N[C@@H](CCCNC(=N)N)C(=O)N[C@@H](CCCNC(=N)N)C(=O)N[C@@H](CS)C(N)=O | 390 | 0.9 | Non-toxic | 3.9 | 
